The source of these data is ChEMBL document CHEMBL1687840, “Vancomycin bonded to bone grafts prevents bacterial colonization” (Antimicrob Agents Chemother, 2011).

One data set is filed under the species Homo sapiens. Description: Binding affinity to human morselized allograft bone by immunohistochemical analysis. The gist of the method: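 Human cancellous/cortical bone granules (0.5–2.0 mm), EDTA-treated, with covalently coupled VAN and washed until eluent gave no S. aureus disk-diffusion inhibition. PBS-washed ×3, blocked 1 h in 10% FBS/PBS, rabbit anti-VAN IgG (1:500) 12 h at 4°C, Alexa 488 anti-rabbit (1:1,000) 1 h RT, epifluorescence read-out. Uncoupled bone as control.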

Data set [1] can be described thus: Stability of the human bone graft-bound drug in air after 7 days by immunofluorescent staining. The format is ADME. To be noted: 168 h. The gist of the method:
(§1)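 About 10 mg modified allograft held 7 days at 37°C in 1 ml water, PBS, DMEM-F-12 with 10% FBS, or S. aureus in TSB (bacteria removed by 30 min sonication in 1% SDS), or kept dry in air; then PBS-washed, blocked in 10% FBS/PBS 1 h, rabbit anti-VAN IgG 1:500 at 4°C 12 h, Alexa Fluor 488 anti-rabbit 1:1,000 RT 1 h, viewed by epifluorescence.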

Data set [2] can be described thus: Stability of the human bone graft-bound drug in water after 7 days by immunofluorescent staining. The format is ADME. To be noted: 168 h. An outline of the steps:
as §1

Data set [3] can be described thus: Stability of the human bone graft-bound drug in phosphate buffer saline after 7 days by immunofluorescent staining. To be noted: 168 h. The format is ADME. An outline of the steps: as §1
The nature of data set [4]: Stability of the human bone graft-bound drug in dulbecco modified eagle medium after 7 days by immunofluorescent staining. Conditions: 168 h. The format is ADME. An outline of the steps: as §1
Data set [5] is described as follows: Stability of the human bone graft-bound drug 7 days after incubation with Staphylococcus aureus in trypticase soy broth by immunofluorescent staining. To be noted: 168 h. Type of data set: ADME. An outline of the steps: as §1
Data set [6] concerns Staphylococcus aureus. Description: Antibacterial activity against Staphylococcus aureus Xen36 infected in drug treated human morselized bone allograft assessed as inhibition of biofilm formation after 5 hrs by confocal laser scanning microscopy. The format is functional, organism-based. The gist of the method: (§2)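 Allograft morsels challenged with S. aureus (1 ml, 1 × 10^4 CFU/ml) in TSB at 37°C without agitation for 5 or 12 h, washed three times in PBS, stained with Live/Dead BacLight (20 min, RT), imaged by confocal laser scanning microscopy with Z-plane optical sectioning and reconstruction.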

In data set [7] the test system is Staphylococcus aureus. The data set can be described thus: Antibacterial activity against Staphylococcus aureus Xen36 infected in drug treated human morselized bone allograft assessed as inhibition of biofilm formation after 12 hrs by confocal laser scanning microscopy. Type of data set: functional, organism-based. An outline of the steps:
as §2

Data set [8] deals with Staphylococcus aureus. Description: Antibacterial activity against Staphylococcus aureus Xen36 infected in drug treated human morselized bone allograft assessed as inhibition of biofilm formation after 6 hrs by scanning electron microscopy. Type of data set: functional, organism-based. The gist of the method:
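Allograft morsels exposed to S. aureus in TSB for 6 h, then examined by scanning electron microscopy at low magnification, ×1,500 and ×4,000 for adherent bacteria and biofilm.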

The next data set relates to Escherichia coli. Description: Antibacterial activity against Escherichia coli DH5[alpha] infected in drug treated human morselized bone allograft assessed as reduction of bacterial count after up to 12 hrs by colony counting. The format is functional, organism-based. An outline of the steps:
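Sterilized allograft granules (0.5–2.0 mm, human cancellous/cortical) incubated without agitation at 37°C in TSB with 1 ml of 1 × 10^4 CFU/ml bacteria (overnight TSB culture, 250 rpm, 37°C) for 2, 5, 8 or 12 h; washed three times with PBS, three more times, sonicated 5 min in 0.3% Tween 80/PBS, serially diluted, plated on Petrifilms and colonies counted; S. aureus shown as % of control per time point.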

In data set [9] the test system is Staphylococcus aureus. The data set can be described thus: Antibacterial activity against Staphylococcus aureus Xen36 infected in drug treated human morselized bone allograft assessed as reduction of bacterial count after 12 hrs followed by additional 4 hrs in presence of 10 ug/ml of drug by colony counting. Type of data set: functional, organism-based. The gist of the method: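 Control or modified allograft incubated with S. aureus (1 ml, 10^4 CFU/ml) in TSB 12 h, either with 10 μg/ml solution VAN added alongside inoculum, or washed, transferred and given 4 h in TSB with 10 μg/ml VAN; after 16 h total, washed, adherent bacteria sonicated off, plated and counted, expressed as % of control per condition.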

Data set [10] can be described thus: Cytotoxicity in human FOB on drug treated bone allograft assessed as morphological changes after 48 hrs by propidium iodide staining. The gist of the method: (§3)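 Cortical allograft pieces (1 × 1 cm; 70% ethanol, PBS and medium rinses, 10 min UV) seeded with 1 ml of 50,000 cells/ml hFOB in DMEM-F-12 with 10% FBS; after 48 h fixed (4% paraformaldehyde), permeabilized (0.1% Triton X-100), stained with Alexa 488-phalloidin and propidium iodide 30 min RT, imaged by confocal microscopy.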

Data set [11] is described as follows: Cytotoxicity in human FOB on drug treated bone allograft assessed as changes on cytoskeletal architecture after 48 hrs by propidium iodide staining. The gist of the method: as §3
Data set [12] can be described thus: Cytotoxicity in human FOB on drug treated bone allograft assessed as increase of protein level after 1 day. Conditions: 24 h. An outline of the steps:
(§4)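 hFOB cells cultured on sterilized flat cortical allograft in DMEM-F-12 with 10% FBS for 1 or 3 days, lysed with M-PER buffer 30 min with shaking; total protein by Bradford assay as index of adhesion and proliferation; at least three experiments, means ± standard errors.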

Data set [13] is described as follows: Cytotoxicity in human FOB on drug treated bone allograft assessed as increase of protein level after 3 days. To be noted: 72 h. An outline of the steps: as §4
The nature of data set [14]: Cytotoxicity in human FOB on drug treated bone allograft assessed as release of lactate dehydrogenase after 1 day. Conditions: 24 h. The gist of the method: (§5)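 hFOB cells grown on flat cortical allograft 1 or 3 days; LDH released into medium measured with Tox-7 kit, given as percentage of released over total cellular LDH, normalized to day 1 controls; at least three experiments, means ± standard errors.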

Data set [15] is described as follows: Cytotoxicity in human FOB on drug treated bone allograft assessed as release of lactate dehydrogenase after 3 days. Conditions: 72 h. An outline of the steps: as §5

Calls of active or inactive are those of the source. The calls are words filed in the database; no cut-off is given here.

For `CN[C@H](CC(C)C)C(=O)N[C@H]1C(=O)N[C@@H](CC(N)=O)C(=O)N[C@H]2C(=O)N[C@H]3C(=O)N[C@H](C(=O)N[C@H](C(=O)O)c4cc(O)cc(O)c4-c4cc3ccc4O)[C@H](O)c3ccc(c(Cl)c3)Oc3cc2cc(c3O[C@@H]2O[C@H](CO)[C@@H](O)[C@H](O)[C@H]2O[C@H]2C[C@](C)(N)[C@H](O)[C@H](C)O2)Oc2ccc(cc2Cl)[C@H]1O` [VANCOMYCIN], the outcome in the data set listed under Homo sapiens, with Staphylococcus aureus [6], in the data set on Staphylococcus aureus [7], in the data set with Staphylococcus aureus [8] and in the data set with Staphylococcus aureus [9] was Active. In addition, the Stability result in data set [1], in [2], in data set [3], in data set [4] and in data set [5] was “Stable” in each case. In addition, the result in the data set with Escherichia coli was inactive. Besides, the Activity entry was “Non-toxic” in data set [10]; “Non-toxic” in [11]; “Toxic” in [12]; “Non-toxic” in data set [13]; “Non-toxic” in [14]; “Non-toxic” in data set [15].
